# Experimental data reported in paper PMC5621377 (Clinical cancer research : an official journal of the …, 2016).
# Tested on: patients with Rb+ advanced solid tumors or lymphomas
# Assay: Safety assessments, adverse events
# Assay type: in vivo, human
# In short: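 Oral test compound given daily 3-weeks-on/1-week-off in 28-day cycles, with doses escalated by a Bayesian logistic regression model with overdose control. Safety assessments, including ECGs, were done at baseline and at regular intervals. AEs were graded by CTCAE v4.0 and classed as suspected related to treatment. All patients dosed at least once were included; summaries were descriptive per dose level.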
# [1] = 50 mg 3-weeks-on/1-week-off, n = 4
# [2] = 70 mg 3-weeks-on/1-week-off, n = 2
# [3] = 140 mg 3-weeks-on/1-week-off, n = 4
# [4] = 260 mg 3-weeks-on/1-week-off, n = 4
# [5] = 280 mg 3-weeks-on/1-week-off, n = 4
# [6] = 350 mg 3-weeks-on/1-week-off, n = 5
# [7] = 400 mg 3-weeks-on/1-week-off, n = 5
smiles,measurement,setting,value
CN(C)C(=O)c1cc2cnc(Nc3ccc(N4CCNCC4)cn3)nc2n1C1CCCC1 [ribociclib],"Anemia, Grade 3/4, AE suspected related to study treatment",[1],0 n (%)
same,"Anemia, Grade All, AE suspected related to study treatment",[1],0 n (%)
same,"Appetite decreased, Grade 3/4, AE suspected related to study treatment",[1],0 n (%)
same,"Appetite decreased, Grade All, AE suspected related to study treatment",[1],0 n (%)
same,"Blood creatinine increased, Grade 3/4, AE suspected related to study treatment",[1],0 n (%)
same,"Blood creatinine increased, Grade All, AE suspected related to study treatment",[1],0 n (%)
same,"Diarrhea, Grade 3/4, AE suspected related to study treatment",[1],0 n (%)
same,"Diarrhea, Grade All, AE suspected related to study treatment",[1],0 n (%)
same,"Fatigue, Grade 3/4, AE suspected related to study treatment",[1],0 n (%)
same,"Fatigue, Grade All, AE suspected related to study treatment",[1],2 (50) n (%)
same,"Leukopenia, Grade 3/4, AE suspected related to study treatment",[1],0 n (%)
same,"Leukopenia, Grade All, AE suspected related to study treatment",[1],0 n (%)
same,"Lymphopenia, Grade 3/4, AE suspected related to study treatment",[1],0 n (%)
same,"Lymphopenia, Grade All, AE suspected related to study treatment",[1],0 n (%)
same,"Nausea, Grade 3/4, AE suspected related to study treatment",[1],0 n (%)
same,"Nausea, Grade All, AE suspected related to study treatment",[1],0 n (%)
same,"Neutropenia, Grade 3/4, AE suspected related to study treatment",[1],0 n (%)
same,"Neutropenia, Grade All, AE suspected related to study treatment",[1],0 n (%)
same,"Thrombocytopenia, Grade 3/4, AE suspected related to study treatment",[1],0 n (%)
same,"Thrombocytopenia, Grade All, AE suspected related to study treatment",[1],0 n (%)
same,"Vomiting, Grade 3/4, AE suspected related to study treatment",[1],0 n (%)
same,"Vomiting, Grade All, AE suspected related to study treatment",[1],0 n (%)
same,"Anemia, Grade 3/4, AE suspected related to study treatment",[2],0 n (%)
same,"Anemia, Grade All, AE suspected related to study treatment",[2],0 n (%)
same,"Appetite decreased, Grade 3/4, AE suspected related to study treatment",[2],0 n (%)
same,"Appetite decreased, Grade All, AE suspected related to study treatment",[2],0 n (%)
same,"Blood creatinine increased, Grade 3/4, AE suspected related to study treatment",[2],0 n (%)
same,"Blood creatinine increased, Grade All, AE suspected related to study treatment",[2],0 n (%)
same,"Diarrhea, Grade 3/4, AE suspected related to study treatment",[2],0 n (%)
same,"Diarrhea, Grade All, AE suspected related to study treatment",[2],0 n (%)
same,"Fatigue, Grade 3/4, AE suspected related to study treatment",[2],0 n (%)
same,"Fatigue, Grade All, AE suspected related to study treatment",[2],2 (100) n (%)
same,"Leukopenia, Grade 3/4, AE suspected related to study treatment",[2],0 n (%)
same,"Leukopenia, Grade All, AE suspected related to study treatment",[2],0 n (%)
same,"Lymphopenia, Grade 3/4, AE suspected related to study treatment",[2],0 n (%)
same,"Lymphopenia, Grade All, AE suspected related to study treatment",[2],0 n (%)
same,"Nausea, Grade 3/4, AE suspected related to study treatment",[2],0 n (%)
same,"Nausea, Grade All, AE suspected related to study treatment",[2],1 (50) n (%)
same,"Neutropenia, Grade 3/4, AE suspected related to study treatment",[2],0 n (%)
same,"Neutropenia, Grade All, AE suspected related to study treatment",[2],0 n (%)
same,"Thrombocytopenia, Grade 3/4, AE suspected related to study treatment",[2],0 n (%)
same,"Thrombocytopenia, Grade All, AE suspected related to study treatment",[2],0 n (%)
same,"Vomiting, Grade 3/4, AE suspected related to study treatment",[2],0 n (%)
same,"Vomiting, Grade All, AE suspected related to study treatment",[2],1 (50) n (%)
same,"Anemia, Grade 3/4, AE suspected related to study treatment",[3],0 n (%)
same,"Anemia, Grade All, AE suspected related to study treatment",[3],0 n (%)
same,"Appetite decreased, Grade 3/4, AE suspected related to study treatment",[3],0 n (%)
same,"Appetite decreased, Grade All, AE suspected related to study treatment",[3],1 (25) n (%)
same,"Blood creatinine increased, Grade 3/4, AE suspected related to study treatment",[3],0 n (%)
same,"Blood creatinine increased, Grade All, AE suspected related to study treatment",[3],0 n (%)
same,"Diarrhea, Grade 3/4, AE suspected related to study treatment",[3],0 n (%)
same,"Diarrhea, Grade All, AE suspected related to study treatment",[3],0 n (%)
same,"Fatigue, Grade 3/4, AE suspected related to study treatment",[3],0 n (%)
same,"Fatigue, Grade All, AE suspected related to study treatment",[3],3 (75) n (%)
same,"Leukopenia, Grade 3/4, AE suspected related to study treatment",[3],0 n (%)
same,"Leukopenia, Grade All, AE suspected related to study treatment",[3],0 n (%)
same,"Lymphopenia, Grade 3/4, AE suspected related to study treatment",[3],0 n (%)
same,"Lymphopenia, Grade All, AE suspected related to study treatment",[3],0 n (%)
same,"Nausea, Grade 3/4, AE suspected related to study treatment",[3],0 n (%)
same,"Nausea, Grade All, AE suspected related to study treatment",[3],0 n (%)
same,"Neutropenia, Grade 3/4, AE suspected related to study treatment",[3],0 n (%)
same,"Neutropenia, Grade All, AE suspected related to study treatment",[3],0 n (%)
same,"Thrombocytopenia, Grade 3/4, AE suspected related to study treatment",[3],0 n (%)
same,"Thrombocytopenia, Grade All, AE suspected related to study treatment",[3],0 n (%)
same,"Vomiting, Grade 3/4, AE suspected related to study treatment",[3],0 n (%)
same,"Vomiting, Grade All, AE suspected related to study treatment",[3],0 n (%)
same,"Anemia, Grade 3/4, AE suspected related to study treatment",[4],0 n (%)
same,"Anemia, Grade All, AE suspected related to study treatment",[4],0 n (%)
same,"Appetite decreased, Grade 3/4, AE suspected related to study treatment",[4],0 n (%)
same,"Appetite decreased, Grade All, AE suspected related to study treatment",[4],0 n (%)
same,"Blood creatinine increased, Grade 3/4, AE suspected related to study treatment",[4],0 n (%)
same,"Blood creatinine increased, Grade All, AE suspected related to study treatment",[4],0 n (%)
same,"Diarrhea, Grade 3/4, AE suspected related to study treatment",[4],0 n (%)
same,"Diarrhea, Grade All, AE suspected related to study treatment",[4],0 n (%)
same,"Fatigue, Grade 3/4, AE suspected related to study treatment",[4],0 n (%)
same,"Fatigue, Grade All, AE suspected related to study treatment",[4],4 (100) n (%)
same,"Leukopenia, Grade 3/4, AE suspected related to study treatment",[4],0 n (%)
same,"Leukopenia, Grade All, AE suspected related to study treatment",[4],1 (25) n (%)
same,"Lymphopenia, Grade 3/4, AE suspected related to study treatment",[4],0 n (%)
same,"Lymphopenia, Grade All, AE suspected related to study treatment",[4],2 (50) n (%)
same,"Nausea, Grade 3/4, AE suspected related to study treatment",[4],0 n (%)
same,"Nausea, Grade All, AE suspected related to study treatment",[4],0 n (%)
same,"Neutropenia, Grade 3/4, AE suspected related to study treatment",[4],0 n (%)
same,"Neutropenia, Grade All, AE suspected related to study treatment",[4],0 n (%)
same,"Thrombocytopenia, Grade 3/4, AE suspected related to study treatment",[4],0 n (%)
same,"Thrombocytopenia, Grade All, AE suspected related to study treatment",[4],0 n (%)
same,"Vomiting, Grade 3/4, AE suspected related to study treatment",[4],0 n (%)
same,"Vomiting, Grade All, AE suspected related to study treatment",[4],0 n (%)
same,"Anemia, Grade 3/4, AE suspected related to study treatment",[5],0 n (%)
same,"Anemia, Grade All, AE suspected related to study treatment",[5],0 n (%)
same,"Appetite decreased, Grade 3/4, AE suspected related to study treatment",[5],0 n (%)
same,"Appetite decreased, Grade All, AE suspected related to study treatment",[5],2 (50) n (%)
same,"Blood creatinine increased, Grade 3/4, AE suspected related to study treatment",[5],0 n (%)
same,"Blood creatinine increased, Grade All, AE suspected related to study treatment",[5],0 n (%)
same,"Diarrhea, Grade 3/4, AE suspected related to study treatment",[5],0 n (%)
same,"Diarrhea, Grade All, AE suspected related to study treatment",[5],1 (25) n (%)
same,"Fatigue, Grade 3/4, AE suspected related to study treatment",[5],0 n (%)
same,"Fatigue, Grade All, AE suspected related to study treatment",[5],1 (25) n (%)
same,"Leukopenia, Grade 3/4, AE suspected related to study treatment",[5],0 n (%)
same,"Leukopenia, Grade All, AE suspected related to study treatment",[5],1 (25) n (%)
same,"Lymphopenia, Grade 3/4, AE suspected related to study treatment",[5],1 (25) n (%)
same,"Lymphopenia, Grade All, AE suspected related to study treatment",[5],1 (25) n (%)
same,"Nausea, Grade 3/4, AE suspected related to study treatment",[5],0 n (%)
same,"Nausea, Grade All, AE suspected related to study treatment",[5],2 (50) n (%)
same,"Neutropenia, Grade 3/4, AE suspected related to study treatment",[5],0 n (%)
same,"Neutropenia, Grade All, AE suspected related to study treatment",[5],1 (25) n (%)
same,"Thrombocytopenia, Grade 3/4, AE suspected related to study treatment",[5],0 n (%)
same,"Thrombocytopenia, Grade All, AE suspected related to study treatment",[5],1 (25) n (%)
same,"Vomiting, Grade 3/4, AE suspected related to study treatment",[5],0 n (%)
same,"Vomiting, Grade All, AE suspected related to study treatment",[5],0 n (%)
same,"Anemia, Grade 3/4, AE suspected related to study treatment",[6],0 n (%)
same,"Anemia, Grade All, AE suspected related to study treatment",[6],2 (40) n (%)
same,"Appetite decreased, Grade 3/4, AE suspected related to study treatment",[6],0 n (%)
same,"Appetite decreased, Grade All, AE suspected related to study treatment",[6],1 (20) n (%)
same,"Blood creatinine increased, Grade 3/4, AE suspected related to study treatment",[6],0 n (%)
same,"Blood creatinine increased, Grade All, AE suspected related to study treatment",[6],3 (60) n (%)
same,"Diarrhea, Grade 3/4, AE suspected related to study treatment",[6],0 n (%)
same,"Diarrhea, Grade All, AE suspected related to study treatment",[6],1 (20) n (%)
same,"Fatigue, Grade 3/4, AE suspected related to study treatment",[6],0 n (%)
same,"Fatigue, Grade All, AE suspected related to study treatment",[6],1 (20) n (%)
same,"Leukopenia, Grade 3/4, AE suspected related to study treatment",[6],0 n (%)
same,"Leukopenia, Grade All, AE suspected related to study treatment",[6],2 (40) n (%)
same,"Lymphopenia, Grade 3/4, AE suspected related to study treatment",[6],1 (20) n (%)
same,"Lymphopenia, Grade All, AE suspected related to study treatment",[6],1 (20) n (%)
same,"Nausea, Grade 3/4, AE suspected related to study treatment",[6],0 n (%)
same,"Nausea, Grade All, AE suspected related to study treatment",[6],2 (40) n (%)
same,"Neutropenia, Grade 3/4, AE suspected related to study treatment",[6],0 n (%)
same,"Neutropenia, Grade All, AE suspected related to study treatment",[6],1 (20) n (%)
same,"Thrombocytopenia, Grade 3/4, AE suspected related to study treatment",[6],0 n (%)
same,"Thrombocytopenia, Grade All, AE suspected related to study treatment",[6],0 n (%)
same,"Vomiting, Grade 3/4, AE suspected related to study treatment",[6],0 n (%)
same,"Vomiting, Grade All, AE suspected related to study treatment",[6],2 (40) n (%)
same,"Anemia, Grade 3/4, AE suspected related to study treatment",[7],0 n (%)
same,"Anemia, Grade All, AE suspected related to study treatment",[7],2 (40) n (%)
same,"Appetite decreased, Grade 3/4, AE suspected related to study treatment",[7],0 n (%)
same,"Appetite decreased, Grade All, AE suspected related to study treatment",[7],0 n (%)
same,"Blood creatinine increased, Grade 3/4, AE suspected related to study treatment",[7],0 n (%)
same,"Blood creatinine increased, Grade All, AE suspected related to study treatment",[7],1 (20) n (%)
same,"Diarrhea, Grade 3/4, AE suspected related to study treatment",[7],0 n (%)
same,"Diarrhea, Grade All, AE suspected related to study treatment",[7],0 n (%)
same,"Fatigue, Grade 3/4, AE suspected related to study treatment",[7],0 n (%)
same,"Fatigue, Grade All, AE suspected related to study treatment",[7],1 (20) n (%)
same,"Leukopenia, Grade 3/4, AE suspected related to study treatment",[7],0 n (%)
same,"Leukopenia, Grade All, AE suspected related to study treatment",[7],1 (20) n (%)
same,"Lymphopenia, Grade 3/4, AE suspected related to study treatment",[7],0 n (%)
same,"Lymphopenia, Grade All, AE suspected related to study treatment",[7],0 n (%)
same,"Nausea, Grade 3/4, AE suspected related to study treatment",[7],0 n (%)
